Laboratory results as given in ChEMBL document CHEMBL5653631, “A Potent and Selective ULK1 Inhibitor Suppresses Autophagy and Sensitizes Cancer Cells to Nutrient Stress” (iScience, 2018).
Values belong to the compound of their own block, whether it stands above or below them.

Assays:
[1] = biological target: T1, Serine/threonine-protein kinase ULK3 (Homo sapiens) (UniProt Q6PHR2); test: Inhibition of human recombinant ULK3 at 500 nM in presence of ATP by radiometric assay relative to control
T1 sequence (whole entry): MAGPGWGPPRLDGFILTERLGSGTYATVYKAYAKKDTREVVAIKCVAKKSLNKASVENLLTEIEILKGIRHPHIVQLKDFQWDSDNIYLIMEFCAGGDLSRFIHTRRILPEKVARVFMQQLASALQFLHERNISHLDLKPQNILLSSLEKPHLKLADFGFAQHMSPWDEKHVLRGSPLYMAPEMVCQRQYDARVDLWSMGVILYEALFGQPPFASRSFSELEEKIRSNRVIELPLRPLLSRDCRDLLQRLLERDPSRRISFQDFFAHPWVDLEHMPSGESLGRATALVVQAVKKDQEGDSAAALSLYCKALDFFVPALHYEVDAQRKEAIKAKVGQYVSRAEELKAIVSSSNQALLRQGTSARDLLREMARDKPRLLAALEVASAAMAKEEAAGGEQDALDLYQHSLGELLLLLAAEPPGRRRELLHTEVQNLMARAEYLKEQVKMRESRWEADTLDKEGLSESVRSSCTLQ

[2] = biological target: Wee1-like protein kinase (Homo sapiens) (UniProt P30291); test: Inhibition of human recombinant Wee1 at 500 nM related to control ULK1
[3] = biological target: T2, Mitogen-activated protein kinase 12 (Homo sapiens) (UniProt P53778); test: Inhibition of human recombinant p38gamma at 500 nM in presence of ATP by radiometric assay relative to control
T2 sequence (whole entry): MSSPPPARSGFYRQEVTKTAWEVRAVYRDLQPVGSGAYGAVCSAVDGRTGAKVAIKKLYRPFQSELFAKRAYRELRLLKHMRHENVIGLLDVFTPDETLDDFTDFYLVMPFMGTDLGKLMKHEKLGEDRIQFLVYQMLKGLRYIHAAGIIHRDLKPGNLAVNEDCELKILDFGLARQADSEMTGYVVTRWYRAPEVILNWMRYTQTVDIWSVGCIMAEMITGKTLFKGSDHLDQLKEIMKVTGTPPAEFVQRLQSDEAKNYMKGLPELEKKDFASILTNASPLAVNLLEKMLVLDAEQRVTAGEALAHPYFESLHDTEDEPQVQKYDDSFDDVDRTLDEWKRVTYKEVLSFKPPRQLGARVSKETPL

[4] = biological target: T3, Calcium/calmodulin-dependent protein kinase type IV (Homo sapiens) (UniProt Q16566); test: Inhibition of human recombinant CaMK4 at 15 nM in presence of ATP by radiometric assay relative to control
T3 sequence (whole entry): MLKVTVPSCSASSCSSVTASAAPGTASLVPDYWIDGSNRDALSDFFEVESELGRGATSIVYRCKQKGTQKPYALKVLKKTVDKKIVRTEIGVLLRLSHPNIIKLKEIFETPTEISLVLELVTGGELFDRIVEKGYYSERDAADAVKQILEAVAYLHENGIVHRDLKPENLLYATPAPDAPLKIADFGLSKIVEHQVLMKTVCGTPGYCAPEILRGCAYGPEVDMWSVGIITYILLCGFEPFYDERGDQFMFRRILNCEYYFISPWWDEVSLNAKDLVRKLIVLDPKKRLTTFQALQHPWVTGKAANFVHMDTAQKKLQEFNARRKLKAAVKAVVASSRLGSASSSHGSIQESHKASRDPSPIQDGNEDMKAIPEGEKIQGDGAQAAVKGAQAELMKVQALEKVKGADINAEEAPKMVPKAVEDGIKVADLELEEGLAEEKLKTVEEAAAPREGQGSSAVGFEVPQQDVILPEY

[5] = biological target: Tyrosine-protein kinase SYK (Homo sapiens) (UniProt P43405); test: Inhibition of human recombinant SYK at 15 nM related to control ULK1
[6] = biological target: Mitogen-activated protein kinase 11 (Homo sapiens) (UniProt Q15759); test: Inhibition of human recombinant p38beta at 15 nM in presence of ATP by radiometric assay relative to control
[7] = biological target: T4, Serine/threonine-protein kinase STK11 (Homo sapiens) (UniProt Q15831); test: Inhibition of human recombinant LKB1 at 15 nM related to control ULK1
T4 sequence (whole entry): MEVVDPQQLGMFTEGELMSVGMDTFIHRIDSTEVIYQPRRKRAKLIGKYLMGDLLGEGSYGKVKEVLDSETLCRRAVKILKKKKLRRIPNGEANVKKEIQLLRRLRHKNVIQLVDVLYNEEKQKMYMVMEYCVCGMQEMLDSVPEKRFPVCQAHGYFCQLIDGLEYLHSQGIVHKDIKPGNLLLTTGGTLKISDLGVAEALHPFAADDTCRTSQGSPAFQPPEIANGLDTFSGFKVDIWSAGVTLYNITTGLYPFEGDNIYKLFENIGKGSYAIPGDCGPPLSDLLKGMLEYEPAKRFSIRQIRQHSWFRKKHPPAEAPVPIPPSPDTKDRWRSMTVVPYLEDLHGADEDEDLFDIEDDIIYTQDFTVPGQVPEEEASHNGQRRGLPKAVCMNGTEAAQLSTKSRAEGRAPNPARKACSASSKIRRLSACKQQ

[8] = biological target: Interleukin-1 receptor-associated kinase 1 (Homo sapiens) (UniProt P51617); test: Inhibition of human recombinant IRAK1 at 40 nM related to control ULK1
[9] = biological target: Insulin receptor-related protein (Homo sapiens) (UniProt P14616); test: Inhibition of human recombinant IRR at 40 nM in presence of ATP by radiometric assay relative to control
[10] = biological target: Rho-associated protein kinase 1 (Homo sapiens) (UniProt Q13464); test: Inhibition of human recombinant ROCK1 at 40 nM related to control ULK1
[11] = biological target: T5, Aurora kinase C (Homo sapiens) (UniProt Q9UQB9); test: Inhibition of human recombinant AurC at 40 nM in presence of ATP by radiometric assay relative to control
T5 sequence (whole entry): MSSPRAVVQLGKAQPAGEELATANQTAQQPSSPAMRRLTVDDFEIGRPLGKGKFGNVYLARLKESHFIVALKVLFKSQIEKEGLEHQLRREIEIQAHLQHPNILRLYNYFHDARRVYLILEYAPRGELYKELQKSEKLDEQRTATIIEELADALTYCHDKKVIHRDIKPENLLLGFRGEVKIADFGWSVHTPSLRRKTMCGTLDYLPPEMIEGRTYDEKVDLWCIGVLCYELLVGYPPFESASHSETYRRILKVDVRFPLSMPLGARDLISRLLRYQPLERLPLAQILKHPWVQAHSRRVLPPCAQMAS
How it was run: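 Part of a radiometric in vitro activity panel of 327 recombinant human kinases. Each kinase was tested in duplicate at one inhibitor concentration. Activity remaining was expressed as a percentage of the vehicle control, and percent inhibition was taken as 100 minus that value.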

[12] = biological target: Serine/threonine-protein kinase WNK1 (Homo sapiens) (UniProt Q9H4A3); test: Inhibition of human recombinant Wnk1 at 40 nM related to control ULK1
Chain of Serine/threonine-protein kinase WNK1 (Homo sapiens) (Q9H4A3 whole entry, looked up): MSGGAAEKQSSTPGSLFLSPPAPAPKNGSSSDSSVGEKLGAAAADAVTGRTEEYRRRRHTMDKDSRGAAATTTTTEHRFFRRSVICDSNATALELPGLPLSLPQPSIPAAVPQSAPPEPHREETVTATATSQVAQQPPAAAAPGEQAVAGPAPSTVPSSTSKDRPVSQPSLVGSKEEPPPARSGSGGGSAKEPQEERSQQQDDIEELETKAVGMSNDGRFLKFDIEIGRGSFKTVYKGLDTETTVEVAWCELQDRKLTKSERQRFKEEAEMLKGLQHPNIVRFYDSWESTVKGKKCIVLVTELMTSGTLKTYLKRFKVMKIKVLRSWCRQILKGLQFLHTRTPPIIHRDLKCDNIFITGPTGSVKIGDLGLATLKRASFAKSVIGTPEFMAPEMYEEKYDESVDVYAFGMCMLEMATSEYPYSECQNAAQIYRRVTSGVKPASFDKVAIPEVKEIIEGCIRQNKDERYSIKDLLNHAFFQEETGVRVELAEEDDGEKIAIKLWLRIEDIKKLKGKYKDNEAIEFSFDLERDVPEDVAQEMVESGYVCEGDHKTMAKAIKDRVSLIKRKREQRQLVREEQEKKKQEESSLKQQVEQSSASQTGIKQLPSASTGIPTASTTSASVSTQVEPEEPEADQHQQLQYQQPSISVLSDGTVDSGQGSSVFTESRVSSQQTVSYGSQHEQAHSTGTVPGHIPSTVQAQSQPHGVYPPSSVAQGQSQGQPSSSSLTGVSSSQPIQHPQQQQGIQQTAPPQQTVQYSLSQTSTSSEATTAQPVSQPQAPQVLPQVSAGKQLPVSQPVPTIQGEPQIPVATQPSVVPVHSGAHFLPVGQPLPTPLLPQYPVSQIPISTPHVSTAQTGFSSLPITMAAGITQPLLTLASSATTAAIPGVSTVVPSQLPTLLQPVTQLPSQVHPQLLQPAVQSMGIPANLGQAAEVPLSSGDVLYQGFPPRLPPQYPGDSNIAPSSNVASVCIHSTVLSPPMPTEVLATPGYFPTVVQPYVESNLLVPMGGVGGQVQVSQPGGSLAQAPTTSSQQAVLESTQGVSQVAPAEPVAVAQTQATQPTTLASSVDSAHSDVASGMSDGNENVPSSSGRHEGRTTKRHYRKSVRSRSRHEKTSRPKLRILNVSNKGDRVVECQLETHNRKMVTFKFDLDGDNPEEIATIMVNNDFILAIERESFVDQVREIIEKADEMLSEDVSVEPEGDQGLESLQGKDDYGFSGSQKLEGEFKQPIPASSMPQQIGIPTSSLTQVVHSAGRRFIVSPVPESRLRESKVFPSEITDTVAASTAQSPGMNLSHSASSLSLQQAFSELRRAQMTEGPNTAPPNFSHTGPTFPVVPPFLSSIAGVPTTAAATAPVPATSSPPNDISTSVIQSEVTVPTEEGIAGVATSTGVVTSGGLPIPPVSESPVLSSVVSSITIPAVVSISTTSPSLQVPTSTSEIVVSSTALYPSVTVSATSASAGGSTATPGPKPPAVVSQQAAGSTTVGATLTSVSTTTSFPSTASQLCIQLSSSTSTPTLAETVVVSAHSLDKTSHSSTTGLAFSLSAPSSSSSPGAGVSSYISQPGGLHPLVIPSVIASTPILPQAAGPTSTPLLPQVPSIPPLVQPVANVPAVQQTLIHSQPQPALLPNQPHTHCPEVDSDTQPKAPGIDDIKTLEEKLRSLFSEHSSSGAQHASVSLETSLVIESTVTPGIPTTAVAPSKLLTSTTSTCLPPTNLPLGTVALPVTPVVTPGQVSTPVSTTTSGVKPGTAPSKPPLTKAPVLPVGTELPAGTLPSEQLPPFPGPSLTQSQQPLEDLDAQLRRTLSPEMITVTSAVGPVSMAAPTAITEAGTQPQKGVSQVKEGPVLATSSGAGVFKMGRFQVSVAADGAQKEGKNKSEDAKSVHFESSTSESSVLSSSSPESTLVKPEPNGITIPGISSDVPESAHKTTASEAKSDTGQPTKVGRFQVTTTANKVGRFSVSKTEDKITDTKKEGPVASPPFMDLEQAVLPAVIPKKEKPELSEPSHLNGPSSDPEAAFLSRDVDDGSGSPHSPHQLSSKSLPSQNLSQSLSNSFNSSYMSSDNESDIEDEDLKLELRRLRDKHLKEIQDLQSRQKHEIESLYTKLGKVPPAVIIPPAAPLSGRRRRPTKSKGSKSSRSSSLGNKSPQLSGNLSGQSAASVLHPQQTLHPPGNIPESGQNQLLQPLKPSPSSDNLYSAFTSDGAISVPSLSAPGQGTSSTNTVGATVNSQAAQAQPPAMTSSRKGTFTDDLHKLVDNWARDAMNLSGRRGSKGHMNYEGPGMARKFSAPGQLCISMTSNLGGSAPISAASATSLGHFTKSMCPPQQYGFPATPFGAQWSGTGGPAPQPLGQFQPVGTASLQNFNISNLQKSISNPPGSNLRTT

Chain of Interleukin-1 receptor-associated kinase 1 (Homo sapiens) (P51617 whole entry, looked up): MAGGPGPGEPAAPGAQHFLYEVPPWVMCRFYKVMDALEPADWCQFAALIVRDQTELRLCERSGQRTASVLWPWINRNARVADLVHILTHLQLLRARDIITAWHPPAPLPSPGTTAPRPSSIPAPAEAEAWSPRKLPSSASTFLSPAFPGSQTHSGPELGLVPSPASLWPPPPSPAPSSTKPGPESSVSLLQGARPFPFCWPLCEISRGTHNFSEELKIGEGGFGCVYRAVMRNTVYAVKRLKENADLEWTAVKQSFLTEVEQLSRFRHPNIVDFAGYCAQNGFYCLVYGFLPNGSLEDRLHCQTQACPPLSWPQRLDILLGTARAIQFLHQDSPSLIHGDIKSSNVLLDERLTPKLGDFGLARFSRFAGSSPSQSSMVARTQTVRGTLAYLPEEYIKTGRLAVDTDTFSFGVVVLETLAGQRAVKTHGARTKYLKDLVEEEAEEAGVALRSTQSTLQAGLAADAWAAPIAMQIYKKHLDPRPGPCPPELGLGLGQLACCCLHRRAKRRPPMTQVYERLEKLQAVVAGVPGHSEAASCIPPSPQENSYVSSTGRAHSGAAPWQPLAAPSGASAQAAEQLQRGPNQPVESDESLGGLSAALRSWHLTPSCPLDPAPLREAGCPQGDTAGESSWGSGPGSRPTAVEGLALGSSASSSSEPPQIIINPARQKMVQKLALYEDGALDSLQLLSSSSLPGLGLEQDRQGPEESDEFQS
Chain of Rho-associated protein kinase 1 (Homo sapiens) (Q13464 2-1354 limits assumed): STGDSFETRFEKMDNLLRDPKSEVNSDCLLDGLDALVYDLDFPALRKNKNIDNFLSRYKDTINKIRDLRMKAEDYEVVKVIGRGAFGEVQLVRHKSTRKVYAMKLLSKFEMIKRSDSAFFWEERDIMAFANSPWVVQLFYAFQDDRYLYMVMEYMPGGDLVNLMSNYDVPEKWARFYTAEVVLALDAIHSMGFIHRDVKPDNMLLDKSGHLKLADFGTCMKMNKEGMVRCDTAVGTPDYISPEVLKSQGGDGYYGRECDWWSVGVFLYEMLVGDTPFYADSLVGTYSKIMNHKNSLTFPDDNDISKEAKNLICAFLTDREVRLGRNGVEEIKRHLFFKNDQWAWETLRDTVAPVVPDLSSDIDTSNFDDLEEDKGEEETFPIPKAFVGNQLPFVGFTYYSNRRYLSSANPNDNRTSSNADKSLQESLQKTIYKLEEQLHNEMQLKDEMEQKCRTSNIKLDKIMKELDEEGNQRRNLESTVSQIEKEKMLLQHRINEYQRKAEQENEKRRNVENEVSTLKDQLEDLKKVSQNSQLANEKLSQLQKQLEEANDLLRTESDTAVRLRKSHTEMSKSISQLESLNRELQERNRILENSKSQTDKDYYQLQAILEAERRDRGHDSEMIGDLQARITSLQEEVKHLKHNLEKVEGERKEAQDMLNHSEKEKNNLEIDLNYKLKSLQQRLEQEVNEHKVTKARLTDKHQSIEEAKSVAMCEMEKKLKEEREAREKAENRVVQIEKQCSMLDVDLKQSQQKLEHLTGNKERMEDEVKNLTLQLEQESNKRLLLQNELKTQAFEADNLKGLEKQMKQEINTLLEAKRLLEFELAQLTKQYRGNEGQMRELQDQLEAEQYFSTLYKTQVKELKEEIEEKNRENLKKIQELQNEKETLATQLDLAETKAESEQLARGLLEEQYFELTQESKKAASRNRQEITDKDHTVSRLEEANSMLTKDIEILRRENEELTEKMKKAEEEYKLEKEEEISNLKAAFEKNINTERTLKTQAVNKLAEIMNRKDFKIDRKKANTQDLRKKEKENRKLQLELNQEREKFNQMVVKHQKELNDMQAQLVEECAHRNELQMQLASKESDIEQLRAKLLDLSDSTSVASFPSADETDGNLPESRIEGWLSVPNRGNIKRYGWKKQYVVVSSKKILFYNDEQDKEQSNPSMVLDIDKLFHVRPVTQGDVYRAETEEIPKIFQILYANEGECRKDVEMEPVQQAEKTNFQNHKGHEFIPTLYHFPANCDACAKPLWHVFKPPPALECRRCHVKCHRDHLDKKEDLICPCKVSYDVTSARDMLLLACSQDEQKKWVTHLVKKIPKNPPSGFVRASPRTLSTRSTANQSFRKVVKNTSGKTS
Chain of Wee1-like protein kinase (Homo sapiens) (P30291 whole entry, looked up): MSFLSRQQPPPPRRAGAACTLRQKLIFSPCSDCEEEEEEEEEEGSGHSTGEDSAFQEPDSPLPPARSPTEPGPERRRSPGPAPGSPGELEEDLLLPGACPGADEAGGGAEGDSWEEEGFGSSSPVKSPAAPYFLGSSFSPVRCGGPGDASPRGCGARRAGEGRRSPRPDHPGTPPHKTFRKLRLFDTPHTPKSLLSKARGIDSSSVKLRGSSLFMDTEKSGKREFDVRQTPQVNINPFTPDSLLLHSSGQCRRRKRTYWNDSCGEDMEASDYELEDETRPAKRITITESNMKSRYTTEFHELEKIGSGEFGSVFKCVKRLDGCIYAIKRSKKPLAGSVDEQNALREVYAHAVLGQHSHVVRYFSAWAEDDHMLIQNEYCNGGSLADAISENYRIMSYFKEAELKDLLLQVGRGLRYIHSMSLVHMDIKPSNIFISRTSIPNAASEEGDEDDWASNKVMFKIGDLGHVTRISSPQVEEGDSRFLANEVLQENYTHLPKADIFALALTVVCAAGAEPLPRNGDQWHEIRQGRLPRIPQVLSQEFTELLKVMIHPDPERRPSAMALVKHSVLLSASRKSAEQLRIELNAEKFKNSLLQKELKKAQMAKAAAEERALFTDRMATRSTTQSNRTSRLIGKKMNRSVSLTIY

- inhibition [1]: 84%
- fold change (FC) [2]: 0.22
- inhibition [3]: 0%
SMILES: CNC(=O)c1ccccc1Oc1nc(Nc2cc(OC)c(OC)c(OC)c2)ncc1Br

- inhibition [4]: 0%
- fold change (FC) [5]: 0
- inhibition [6]: 1%
- fold change (FC) [7]: 0
SMILES: CC(C)[C@H](NC(=O)c1cc(-c2cnn3cc(-c4ccc(OCCN5CCCCC5)cc4)cnc23)cs1)C(F)(F)F

- fold change (FC) [8]: 0.1
- inhibition [9]: 2%
- fold change (FC) [10]: 0
- inhibition [11]: 0%
- fold change (FC) [12]: 0.16
SMILES: O=C(N[C@@H](C1CC1)C(F)(F)F)c1cc(-c2cnn3cc(-c4ccc(F)cc4)cnc23)cs1
